These results are taken from ChEMBL document CHEMBL1158984, “Hypolipidemic, anti-inflammatory, and antineoplastic activity and cytotoxicity of flavonolignans isolated from Hydnocarpus wightiana seeds” (J Nat Prod, 1991).

One data set has as its system KB. Put plainly: Cytotoxicity against human KB cells after 3 days by trypan blue exclusion technique. It counts as functional. Conditions: 72 h, read-out: ED50 (the source's name). In outline: (§1)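 Tumor cells were mixed on day 0 with sterile drug at 1–100 µg/ml (from 1 mM stock in 0.05% Tween 80 water) in growth medium, 1 ml final. Cells were counted on day 3, while growth was still logarithmic. The concentration killing 50% of cells was read from a semilog plot.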

Data set [1] in a line: Cytotoxicity against human MB9812 cells after 3 days by trypan blue exclusion technique. It counts as functional. Conditions: MB9812, 72 h, read-out: ED50 (the source's name). Put shortly: as §1
Data set [2] is described as follows: Cytotoxicity against human HeLaS3 cells after 3 days by trypan blue exclusion technique. It counts as functional. Conditions: HeLa S3, 72 h, read-out: ED50 (the source's name). Put shortly: as §1
Data set [3] can be described thus: Cytotoxicity against human TMOLT3 cells after 3 days by trypan blue exclusion technique. The format is functional. Conditions: MOLT-3, 72 h, read-out: ED50 (the source's name). In outline: as §1
The next data set has as its system SW480. The data set can be described thus: Cytotoxicity against human SW480 cells after 3 days by trypan blue exclusion technique. The format is functional. Conditions: SW480, 72 h, read-out: ED50 (the source's name). In outline: as §1
A further data set has as its system L1210. The data set can be described thus: Cytotoxicity against mouse L1210 cells after 3 days by trypan blue exclusion technique. The format is functional. Conditions: L1210, 72 h, read-out: ED50 (the source's name). Put shortly:
as §1

Data set [4] is described as follows: Cytotoxicity against human TE-418 cells after 3 days by trypan blue exclusion technique. Conditions: TE-418, 72 h, read-out: ED50 (the source's name). The format is functional. In outline:
as §1

Data set [5] is described as follows: Cytotoxicity against human EH118MG cells after 3 days by trypan blue exclusion technique. Conditions: 72 h, read-out: ED50 (the source's name). It counts as functional. Put shortly: as §1
Data set [6] concerns Mus musculus. The data set can be described thus: Hypolipidemic activity in CF1 mouse assessed as serum cholesterol level at 8 mg/kg/day, ip administered for 16 days measured on day 16 relative to control. The format is functional. Conditions: route intraperitoneal. In outline:
(§2)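 Male CF1 mice (28 g) were dosed daily for 16 days, with drug suspended in 1% carboxymethylcellulose. On days 9 and 16 blood was drawn from the tail vein and serum spun at 3000 g for 3 min. Total cholesterol was measured by the Liebermann-Burchard reaction and triglyceride by a commercial kit. Results are percent of vehicle control, n = 6, mean ± SD, Student's t-test.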

In data set [7] the test system is Mus musculus. The data set can be described thus: Antiinflammatory activity against CF1 mouse assessed as inhibition of carrageenan-induced paw edema at 8 mg/kg/day, ip administered 30 mins before carrageenan challenge measured after 3 hrs relative to control. The format is functional. Conditions: route intraperitoneal. In outline:
(§3)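 CF1 male mice (ca. 25 g) got drug ip in 0.05% Tween 80 water twice, 3 h and 30 min before 0.2 ml of 1% carrageenan in 0.9% saline was injected into the right hind plantar surface. The left foot got saline as baseline. After 3 h both feet were cut off at the ankle and paw weight gain was compared; results are percent inhibition, n = 6, mean ± SD.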
A general note: The carrageenan paw model is a standard test of acute inflammation.

The subject of data set [8] is Mus musculus. The data set can be described thus: Hypolipidemic activity in CF1 mouse assessed as serum cholesterol level at 8 mg/kg/day, ip administered for 16 days measured on day 9 relative to control. Conditions: route intraperitoneal. It counts as functional. In outline: as §2
A further data set relates to Ehrlich. Put plainly: In vivo antineoplastic activity against mouse Ehrlich ascite carcinoma cells xenografted in CF1 mouse assessed as inhibition of tumor growth at 8 mg/kg/day after 9 days relative to control. The format is functional. Conditions: 216 h. In outline: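 On day 0, CF1 male mice (ca. 25 g) received 2 × 10^6 Ehrlich ascites cells ip in isotonic saline. Drug in 0.05% Tween 80 water was given at 8 mg/kg/day on days 1–9. On day 10 ascites fluid was collected, and volume and packed-cell volume per animal were used to calculate percent tumor growth inhibition; n = 6, mean ± SD.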

Data set [9] concerns Mus musculus. Put plainly: Hypolipidemic activity in CF1 mouse assessed as serum cholesterol level at 8 mg/kg/day, ip administered for 16 days measured on day 16 relative to control.
Data set [10] concerns Mus musculus. Put plainly: Toxicity in CF1 mouse assessed as behavioral changes at 8 mg/kg/day administered in multiple doses for 16 days. Conditions: in vivo, 384 h. The format is organism-based. Put shortly: (§4)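 During 16 days of multiple ip dosing at 8 mg/kg/day, mice were watched for body weight loss, food consumption, and behavioral, CNS and motor activity.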
Data set [11] concerns Mus musculus. Put plainly: Toxicity in CF1 mouse assessed as body weight loss at 8 mg/kg/day administered in multiple doses for 16 days. It counts as organism-based. Conditions: in vivo, 384 h. Put shortly: as §4
Data set [12] concerns Mus musculus. Put plainly: Toxicity in CF1 mouse assessed as change in food consumption at 8 mg/kg/day administered in multiple doses for 16 days. The format is organism-based. Conditions: in vivo, 384 h. In outline: as §4
In data set [13] the test system is Mus musculus. Put plainly: Toxicity in CF1 mouse assessed as change in CNS and motor activity at 8 mg/kg/day administered in multiple doses for 16 days. The format is organism-based. Conditions: in vivo, 384 h. Put shortly:
as §4

Data set [14] relates to Mus musculus. Put plainly: Hypolipidemic activity in CF1 mouse assessed as serum cholesterol level at 150 mg/kg/day administered for 16 days measured on day 9 relative to control. It counts as functional. In outline: as §2
For data set [15], the system named is Mus musculus. The data set can be described thus: Hypolipidemic activity in CF1 mouse assessed as serum triglyceride level at 150 mg/kg/day administered for 16 days measured on day 16 relative to control.
The subject of data set [16] is Mus musculus. Put plainly: Hypolipidemic activity in CF1 mouse assessed as serum triglyceride level at 150 mg/kg/day administered for 16 days measured on day 16 relative to control. It counts as functional. In outline:
as §2

In data set [17] the test system is Mus musculus. Put plainly: Antiinflammatory activity against CF1 mouse assessed as inhibition of carrageenan-induced paw edema at 50 mg/kg administered 30 mins before carrageenan challenge measured after 3 hrs relative to control. It counts as functional. Put shortly:
as §3

Data set [18] relates to Mus musculus. The data set can be described thus: Antiinflammatory activity against CF1 mouse assessed as inhibition of carrageenan-induced paw edema at 10 mg/kg administered 30 mins before carrageenan challenge measured after 3 hrs relative to control. It counts as functional. Put shortly: as §3

Converted amounts (≈) assume the structure as drawn.

Regarding `NC(=O)NO` [HYDROXYUREA], the EC50 in the data set on KB turned out to be 5.29 µg/mL (≈ 69.6 µM); in data set [1], 7.37 µg/mL (≈ 96.9 µM); in [2], 1.96 µg/mL (≈ 25.8 µM); in data set [3], 3.18 µg/mL (≈ 41.8 µM); with SW480, 4.79 µg/mL (≈ 63 µM); in the data set on L1210 it was 2.67 µg/mL (≈ 35.1 µM). For the same compound, the EC50 in data set [4] is 7.54 µg/mL (≈ 99.1 µM); in data set [5], 2.27 µg/mL (≈ 29.8 µM).

As to `COc1cc([C@@H]2c3c(oc4cc(O)cc(O)c4c3=O)-c3cc(O)c(O)cc3[C@@H]2CO)ccc1O` [NEOHYDNOCARPIN], the EC50 in the data set with KB came to 1.06 µg/mL (≈ 2.28 µM); in [1], 4.53 µg/mL (≈ 9.75 µM); in data set [2] it was 2.12 µg/mL (≈ 4.56 µM); in data set [3], 3.05 µg/mL (≈ 6.57 µM); in the data set with SW480, 2.03 µg/mL (≈ 4.37 µM); with L1210, 3.29 µg/mL (≈ 7.08 µM). The EC50 in [4] is 2.49 µg/mL (≈ 5.36 µM); in data set [5], 4.07 µg/mL (≈ 8.76 µM). For the same compound, the Activity with Mus musculus [6] stood at 79%; in the data set with Mus musculus [8], 85%; with Mus musculus [9] it was 79%. The inhibition in vivo at 8 mg/kg/day came to 6% in the data set with Mus musculus [7] and 43.1% in the data set with Ehrlich.

Consider `COc1cc(/C=C(\CO)c2cc([C@H]3Oc4cc(-c5cc(=O)c6c(O)cc(O)cc6o5)ccc4O[C@@H]3CO)cc(OC)c2O)ccc1O` [HYDNOWIGHTIN], for which the EC50 with KB came out at 1.96 µg/mL (≈ 3.05 µM); in [1] it was 7.49 µg/mL (≈ 11.7 µM); in data set [2] it was 3.01 µg/mL (≈ 4.68 µM); in data set [3], 4.33 µg/mL (≈ 6.74 µM); in the data set with SW480, 2.38 µg/mL (≈ 3.7 µM); in the data set on L1210 it was 3.07 µg/mL (≈ 4.78 µM). Besides, the EC50 in data set [4] is 2.5 µg/mL (≈ 3.89 µM); in data set [5], 5.02 µg/mL (≈ 7.81 µM). In addition, the Activity with Mus musculus [6] is listed as 59%; in the data set on Mus musculus [8], 80%; in the data set with Mus musculus [10] it was “Non-toxic”; in the data set on Mus musculus [11], “Non-toxic”; in the data set on Mus musculus [12], “Non-toxic”; with Mus musculus [9] it was 59%. Further, the Activity entry with Mus musculus [13] is given as “Non-toxic”. Further, the inhibition in vivo at 8 mg/kg/day was found to be 24% with Mus musculus [7] and 12.1% with Ehrlich.

Take `O=c1[nH]cc(F)c(=O)[nH]1` [FLUOROURACIL]: the EC50 is 1.25 µg/mL (≈ 9.61 µM) in the data set with KB; 5.64 µg/mL (≈ 43.4 µM) in [1]; 2.47 µg/mL (≈ 19 µM) in data set [2]; 2.14 µg/mL (≈ 16.5 µM) in [3]; 3.09 µg/mL (≈ 23.8 µM) with SW480; 1.41 µg/mL (≈ 10.8 µM) in the data set with L1210. Moreover, the EC50 in data set [5] was determined as 1.28 µg/mL (≈ 9.84 µM).

For `CCOC(=O)C(C)(C)Oc1ccc(Cl)cc1` [CLOFIBRATE], the Activity stood at 88% with Mus musculus [14], 75% with Mus musculus [15] and 75% in the data set on Mus musculus [16].

Consider `CCCCC1C(=O)N(c2ccccc2)N(c2ccccc2)C1=O` [PHENYLBUTAZONE], for which, in the data set with Mus musculus [17], the inhibition in vivo at 50 mg/kg was 47%.

Consider `COc1cc([C@H]2Oc3cc(-c4cc(=O)c5c(O)cc(O)cc5o4)ccc3O[C@@H]2CO)ccc1O` [HYDNOCARPIN], for which the EC50 in the data set on KB was found to be 1.15 µg/mL (≈ 2.48 µM); in data set [1], 8.18 µg/mL (≈ 17.6 µM); in data set [2], 2.02 µg/mL (≈ 4.35 µM); in data set [3] it was 2.94 µg/mL (≈ 6.33 µM); in the data set on SW480, 2 µg/mL (≈ 4.31 µM); in the data set on L1210 it was 3.65 µg/mL (≈ 7.86 µM). Also, the values for the EC50 in [4] and in [5] were 2.14 µg/mL (≈ 4.61 µM) and 2.59 µg/mL (≈ 5.58 µM), respectively. Also, the figures for the Activity in the data set with Mus musculus [6], in the data set on Mus musculus [8] and in the data set on Mus musculus [9] were 62%, 83% and 62%, respectively. In addition, the results for the inhibition in vivo at 8 mg/kg/day in the data set on Mus musculus [7] and in the data set on Ehrlich were 42% and 84.8%, respectively.

`COc1ccc2c(c1)c(CC(=O)O)c(C)n2C(=O)c1ccc(Cl)cc1` [INDOMETHACIN]: the inhibition in vivo at 10 mg/kg in the data set with Mus musculus [18] turned out to be 78%.

Take `Nc1ccn([C@@H]2O[C@H](CO)[C@@H](O)[C@@H]2O)c(=O)n1` [CYTARABINE]: the EC50 in the data set with KB stood at 2.84 µg/mL (≈ 11.7 µM); in data set [1] it was 4.6 µg/mL (≈ 18.9 µM); in [2], 2.13 µg/mL (≈ 8.76 µM); in data set [3] it was 2.67 µg/mL (≈ 11 µM); with SW480, 3.42 µg/mL (≈ 14.1 µM); in the data set on L1210 it was 2.76 µg/mL (≈ 11.3 µM). Further, in [5], the EC50 stood at 1.88 µg/mL (≈ 7.73 µM).

Broadly, the inhibition in vivo is the relative decrease from the control value, in per cent.
